# Source: PubChem (Broad Institute)
# Shown are actives, neighbours in structure and some others; about 4.3% of the full set was active somewhere.
# ALR inh: human ALR oxidase inhibition via reduced H2O2; P55789; purified ALR, DTT oxidation, H2O2 HRP-luminol luminescence; inhibition, % (test concentration not listed); 290,000 tested, 3.8% active;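 active = mean replicate inhibition above about 79%, with every replicate also reaching it, limit read from the data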
# Target sequence (P55789 whole entry, looked up): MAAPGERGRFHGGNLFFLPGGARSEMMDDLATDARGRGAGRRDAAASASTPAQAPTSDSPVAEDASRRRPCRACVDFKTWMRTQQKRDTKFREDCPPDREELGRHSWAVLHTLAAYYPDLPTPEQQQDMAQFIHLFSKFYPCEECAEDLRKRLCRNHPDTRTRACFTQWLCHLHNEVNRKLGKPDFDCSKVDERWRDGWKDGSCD
# CAL PDZ FP-1: blocks peptide binding to human CAL PDZ domain; purified CAL PDZ, TMR-peptide fluorescence polarization, 1 h; inhibition, % at 20 µM; 330,000 tested, 0.02% active; AID 504414;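 active = highest replicate inhibition of at least 40%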
#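 Read-out basis: mP drop reported as inhibition | Assay system: Tagged CAL PDZ protein CerCALP, purified | Benchmarks: Unlabelled peptide for full inhibition, DMSO wells as neutral | Schedule: 1 h incubation at room temperature before polarization reading | Buffer or medium: Sodium phosphate/NaCl buffer pH 7.4 with TCEP, IgG, Thesit | Doses: Single point, 20 µM | Measured by: Fluorescence polarization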
# Dyrk1A ADPGlo: blocks rat Dyrk1A kinase activity | 310,000 tested, 0.43% active | inhibition, % at 12.5 µM | Q63470 | ADP-Glo luminescence, NFATc1 peptide | AID 504441; in the data active = inhibition above about 50%
# Rtt109 Vps75: blocks Candida albicans Rtt109/Vps75 acetyltransferase activity | Q5AAJ8 | purified Rtt109/Vps75, ThioGlo CoA-SH fluorescence, 4 h | inhibition, % at 34.9 µM | 330,000 tested, 0.16% active | AID 540336;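 active = inhibition of at least 50% in every replicate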
# Target sequence (Q5AAJ8 whole entry, looked up): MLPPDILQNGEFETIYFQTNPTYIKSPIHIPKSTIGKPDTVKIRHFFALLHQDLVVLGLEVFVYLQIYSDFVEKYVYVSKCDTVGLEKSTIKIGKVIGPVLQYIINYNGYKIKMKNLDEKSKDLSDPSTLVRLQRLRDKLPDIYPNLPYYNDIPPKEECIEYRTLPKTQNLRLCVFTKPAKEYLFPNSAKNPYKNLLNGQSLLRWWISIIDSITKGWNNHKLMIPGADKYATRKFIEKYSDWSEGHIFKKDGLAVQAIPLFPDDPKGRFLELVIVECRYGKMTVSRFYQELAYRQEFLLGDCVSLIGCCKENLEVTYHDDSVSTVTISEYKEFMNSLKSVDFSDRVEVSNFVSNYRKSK
# CAL PDZ FP-2: blocks peptide binding to the human CAL PDZ domain | Q9HD26 | purified CAL PDZ, TMR-peptide fluorescence polarization, 1 h | inhibition, % at 24.9 µM | 300,000 tested, 0.92% active;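 active = mean inhibition of at least 30% with at least half of replicates also reaching 30%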
# A number is an active result; – = inactive; ? = inconclusive; · = not tested or not shown; + = active, no number.
SMILES,ALR inh,CAL PDZ FP-1,Dyrk1A ADPGlo,Rtt109 Vps75,CAL PDZ FP-2
CC1CCc2cc(F)ccc2N1C(=O)c1cccs1 (centres undefined),–,–,–,–,31.6
CCN1CCN(C(=O)c2cc(=O)c3cc(C)ccc3o2)CC1,–,–,–,–,44
Cc1ccc(/C=N\NC(=O)CCc2n[nH]c(=O)[nH]c2=O)o1,–,–,–,·,–
S=c1[nH]nc(-c2ccc(Br)cc2)n1Cc1ccco1,88,–,–,–,–
Cc1oc2c(O)c(O)ccc2c(=O)c1-c1ccc(Cl)cc1,98.9,–,–,–,–
CC(=O)Nc1ccc(C(=O)OCC(=O)N(Cc2ccccc2)C(C)(C)C)cc1,–,–,–,–,–
CCN(c1ccc(NC(=O)COC(=O)c2cc3ccccc3oc2=O)cc1)C(C)C,·,–,–,·,–
O=S(=O)(c1ccccc1)N1CCN(C(c2ccccc2)c2ccc(OC(F)(F)F)cc2)CC1 (centres undefined),–,–,–,–,–
CN1CCN(c2ccc(NC(=S)NC(=O)/C=C/c3ccco3)cc2)CC1,81.0,–,–,–,–
CC1(c2ccccc2Cl)NC(=O)N(CC(=O)c2ccc3c(c2)OCO3)C1=O (centres undefined),–,–,–,–,–
Cc1ccc(/C=C/C(=O)c2ccccc2)cc1,97.1,·,–,–,–
Cc1ccc(NC(=S)Nn2cnnc2)cc1,–,–,–,·,–
Cc1ccc(CNC(=O)c2cc3c(-c4ccc(Cl)cc4)nn(C)c3s2)o1,80.2,–,–,–,–
COCCN1CCn2c(nc3cc(NC(=O)c4ccc(OC)cc4)ccc32)C1,–,–,–,–,–
CCc1ccc(CNC(=O)C2Cc3cc(S(=O)(=O)N4CCCC4)ccc3N2C(C)=O)cc1 (centres undefined),–,–,–,–,–
COc1ccc(C2NN=C(c3ccc(C)cc3)S2)cc1 (centres undefined),–,–,–,–,40.9
Cn1c(C(=O)NCC2CCCO2)cc2c(=O)[nH]c3ccccc3c21 (centres undefined),·,·,–,–,–
COc1ccc(-n2c(CNC(=O)c3ccc(S(=O)(=O)N4CCCC4)cc3)n[nH]c2=S)cc1,91,–,–,–,·
c1ccc(-c2nccc(-c3ccco3)n2)nc1,–,–,–,–,–
CCOC(=O)CC(NC(=O)c1ccc(C)cc1)c1ccc(OC)cc1 (centres undefined),–,–,–,–,–
CC1CCCN(CCCN2C(=O)C3C(C(=O)Nc4ccc(Cl)cc4)C4C=CC3(O4)C2C(=O)NC2CCCCC2)C1 (centres undefined),–,–,–,–,–
COc1ccc(NC(=O)CSc2nc(O)cc(=O)n2-c2ccc(OC)cc2)cc1,98.6,–,–,–,·
CCS(=O)(=O)N1CCC(c2nc3ccccc3[nH]2)CC1,–,–,–,–,·
O=C(CSc1n[nH]c(-c2ccccc2)n1)c1ccc(O)c(O)c1,99,–,–,–,–
NC(=O)c1ccc(NC(=O)CSc2nnc(-c3cccnc3)n2Cc2ccco2)cc1,97,–,–,–,–
SMILES,ALR inh,CAL PDZ FP-1,Dyrk1A ADPGlo,Rtt109 Vps75,CAL PDZ FP-2
O=C1c2ccccc2NC(c2ccc(Br)s2)N1O (centres undefined),–,·,·,·,·
O=C(Cn1cnc(S(=O)(=O)N2CCCC2)c1)Nc1cccc(Br)c1,–,–,–,–,49.9
CCCn1c(C)cc(C(=O)CSc2nc3ccccc3c(=O)n2Cc2ccco2)c1C,99,–,–,–,·
CCNc1ccc(C(=O)O)cc1N,98,–,–,–,–
COc1cc2ccc(=O)oc2c(O)c1O,·,–,–,126,–
C/C(=N\NC(=O)c1ccccc1O)C1C(=O)c2ccccc2C1=O,98,–,–,?,–
Cc1nn(-c2ccccc2)c(C)c1/C=N/n1c(-c2ccc(Cl)cc2)n[nH]c1=S,–,–,–,–,–
CCN(CC)c1ccc(C=C2C(=O)OC3(CCCCC3)OC2=O)cc1,?,–,–,–,·
CCN(CCNC(=O)c1ccc(CSc2nc3ccncc3[nH]2)cc1)c1ccccc1,98,–,–,–,·
CC1(C)CC(=O)C=C(c2ccc(F)nc2)C1,–,–,–,–,–
CC(CNC(=O)COC(=O)c1cccnc1Cl)c1ccccc1 (centres undefined),·,–,–,–,–
CC(C)c1ccc(N(CC(=O)N2CCOCC2)S(C)(=O)=O)cc1,–,–,–,–,86
CC(=O)CC1(O)C(=O)N(Cc2ccccc2)c2ccccc21 (centres undefined),–,–,–,–,–
CS(=O)(=O)N(CC(=O)NCc1ccncc1)c1ccc(F)c(Cl)c1,–,–,–,–,–
N#CCCN(Cc1ccccc1)C(=O)c1cccs1,–,–,–,–,+
O=C(O)CC(NC(=O)c1ccncc1)c1ccccc1 (centres undefined),–,–,–,–,–
O=C(NCC1CCCO1)c1ccc(NC(=O)c2ccc([N+](=O)[O-])cc2)cc1 (centres undefined),·,–,–,–,–
CCC(Cc1ccccc1)NS(=O)(=O)c1ccc2c(c1)NC(=O)CO2 (centres undefined),–,–,–,–,–
Cn1c(=O)[nH]c(=O)c2c1nc(N1CCOCC1)n2CC(=O)c1ccccc1,–,–,–,–,–
COc1ccc(NC(=O)CSCc2cc(=O)n3nc(C4CC4)sc3n2)cc1,–,–,–,–,–
CC(/C=N/n1c(-c2cc(C)[nH]n2)n[nH]c1=S)=C\c1ccco1,98,–,·,–,–
COc1cc(/C=N/NC(=O)Cn2cnc3ccccc3c2=O)ccc1O,84,–,–,–,–
O=C(O)CCc1ccc(-c2cccs2)o1,–,–,–,53,–
CCCn1c(=C(C#N)C#N)s/c(=C2\C=Cc3ccccc3N2CC)c1=O,·,–,–,–,55
CCNC(=O)c1ccc(NS(=O)(=O)c2ccc3[nH]c(=O)[nH]c3c2)cc1,–,–,–,–,–
SMILES,ALR inh,CAL PDZ FP-1,Dyrk1A ADPGlo,Rtt109 Vps75,CAL PDZ FP-2
Nc1nc(C(=O)N2CCOCC2)nn1C(=O)c1ccc(Cl)cc1,86,–,–,–,·
O=C(/C=C1\SC(=O)NC1=O)Nc1ccc(F)cc1,97,–,·,–,·
COc1ccc2ccccc2c1-c1csc(N)n1,?,–,–,–,–
O=C(CN1CCN(c2ccc(O)cc2)CC1)NCC(=O)Nc1ccc(F)c(F)c1F,92,–,–,–,–
CCOC(=O)C1C(=O)CC(C)(O)C(C(=O)OCC)C1c1ccc(N(CC)CC)cc1 (centres undefined),98,–,–,–,–
Cc1ccc(NC(=O)CN(C)C(=O)c2ccc(NS(=O)(=O)c3ccc4[nH]c(=O)[nH]c4c3)cc2)cc1,·,–,–,–,·
COc1cccc(/C=N/NC(=O)Cn2nc(C)c([N+](=O)[O-])c2C)c1O,87.8,–,–,–,–
CN(Cc1nc2ccccc2n1C)S(=O)(=O)c1ccc(F)cc1,–,–,–,–,–
Cc1oc2c(O)c(O)ccc2c(=O)c1-c1ccccc1,98.8,–,–,–,–
